Key:
Menin (Homo sapiens) [1] = biological target: T1, Menin (Homo sapiens) (UniProt O00255); test: Binding affinity to recombinant human menin protein assessed as covalent complex formation measured after overnight incubation by LC/MS analysis; parameters: concentration or dose not given beside the values
T1 sequence (whole entry): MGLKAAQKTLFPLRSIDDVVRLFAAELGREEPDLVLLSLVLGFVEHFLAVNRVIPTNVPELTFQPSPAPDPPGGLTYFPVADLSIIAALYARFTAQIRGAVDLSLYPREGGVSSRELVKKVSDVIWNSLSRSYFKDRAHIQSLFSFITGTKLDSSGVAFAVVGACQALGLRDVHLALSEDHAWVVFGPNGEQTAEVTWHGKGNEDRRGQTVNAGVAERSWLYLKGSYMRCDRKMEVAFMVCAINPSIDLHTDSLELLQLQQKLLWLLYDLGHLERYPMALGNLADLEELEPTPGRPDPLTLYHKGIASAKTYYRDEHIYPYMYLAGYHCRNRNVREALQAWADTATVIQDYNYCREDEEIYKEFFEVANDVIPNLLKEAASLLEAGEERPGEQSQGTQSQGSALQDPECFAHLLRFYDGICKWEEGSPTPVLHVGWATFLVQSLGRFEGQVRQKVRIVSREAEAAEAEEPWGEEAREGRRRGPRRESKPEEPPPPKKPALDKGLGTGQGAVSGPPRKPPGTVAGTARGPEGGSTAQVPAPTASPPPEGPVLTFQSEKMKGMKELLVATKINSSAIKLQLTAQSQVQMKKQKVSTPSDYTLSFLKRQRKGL

Menin (Homo sapiens) [2] = biological target: T1, Menin (Homo sapiens); test: Binding affinity to recombinant human menin protein assessed as covalent complex formation incubated for 1 hrs by LC/MS analysis; parameters: concentration or dose not given beside the values
How it was run: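 Menin (25 mg/mL in 25 mM Tris pH 8.0, 150 mM NaCl, 5 mM DTT) incubated with compound at a 1:1.2 protein:compound molar ratio for 1 h or overnight at 4 °C. Diluted to 1 mg/mL, then reverse-phase C4 LC with a 5–100% MeCN/0.2% formic acid gradient and Q-TOF mass spectrometry to detect the covalent adduct.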

MV4-11 = test: Anti-proliferative activity against human MV4-11 cells harboring MLL/AF4 fusion protein assessed as cell growth inhibition measured after 4 days by Cell Titre Glo Luminescent Cell viability assay; format: functional, cell-based; conditions: MV4-11, 96 h
Menin = biological target: T2, Menin (Homo sapiens, UniProt O00255); test: Binding affinity to menin (unknown origin) incubated for 1 hr by fluorescence polarization-based competitive binding assay
T2 sequence (O00255 whole entry): T1 sequence (whole entry)

Menin (Homo sapiens) [3] = biological target: T1, Menin (Homo sapiens); test: Binding affinity to recombinant human menin protein assessed as covalent complex formation incubated for 30 mins by LC/MS analysis; parameters: concentration or dose not given beside the values
Menin (Homo sapiens) [4] = biological target: T1, Menin (Homo sapiens); test: Binding affinity to recombinant human menin protein assessed as covalent complex formation incubated for 10 mins by LC/MS analysis; parameters: concentration or dose not given beside the values
MOLM-13 = test: Anti-proliferative activity against human MOLM-13 cells harboring MLL/AF9 fusion protein assessed as cell growth inhibition measured after 4 days by Cell Titre Glo Luminescent Cell viability assay; format: functional, cell-based; conditions: MOLM-13, 96 h
[5] = Plasma concentration in mouse at 25 mg/kg, po measured after 3 hrs; format: ADME, organism-based
How it was run: (§1)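 Mice given a single oral dose of 25 mg/kg; plasma concentrations sampled at 1, 3 and 6 h post-dose.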

[6] = Plasma concentration in mouse at 25 mg/kg, po measured after 6 hrs; format: ADME, organism-based; how it was run: as §1
[7] = Plasma concentration in mouse at 25 mg/kg, po measured after 1 hr; format: ADME, organism-based; how it was run: as §1

| Activity (Menin (Homo sapiens) [1]) [%] | Activity (Menin (Homo sapiens) [2]) [%] | IC50 (MV4-11) [nM] | IC50 (Menin) [nM] | Activity (Menin (Homo sapiens) [3]) [%] | Activity (Menin (Homo sapiens) [4]) [%] | IC50 (MOLM-13) [nM] | concentration at 3 h [5] [ng/mL] | concentration at 6 h [6] [ng/mL] | concentration at 1 h [7] [ng/mL] | Compound |
| --- | --- | --- | --- | --- | --- | --- | --- | --- | --- | --- |
|  |  | > 1000 |  |  |  | > 10000 |  |  |  | COC(=O)N[C@H]1CCC[C@@H]1[C@](CN1CCC1)(c1cccc(F)c1)C1CCN(CC2(C(=O)OC)CN(c3ccc(S(=O)(=O)C4CC4)cc3)C2)CC1 |
| 45.1 | 0 | 436 |  | 0 | 0 | 504 |  |  |  | C=CC(=O)N1C[C@H]2C[C@@H]1CN2S(=O)(=O)c1ccc(N2CC(CN3CCC([C@@](CN4CCC4)(c4cccc(F)c4)[C@H]4CCC[C@@H]4NC(=O)OC)CC3)(OC)C2)cc1 |
|  |  |  |  |  |  |  | 735 | 928 | 624 | COC(=O)N[C@H]1CCC[C@@H]1[C@](CN1CCC1)(c1cccc(F)c1)C1CCN(CC2CN(c3ccc(S(=O)(=O)C4CC4)cc3)C2)CC1 |
|  |  | 192 |  |  |  | 553 |  |  |  | COC(=O)N[C@H]1CCC[C@@H]1[C@](CN)(c1cccc(F)c1)C1CCN(CC2CN(c3ccc(S(=O)(=O)C4CC4)cc3)C2)CC1 |

The remaining lines, values behind:

| Compound | Activity (Menin (Homo sapiens) [1]) [%] | Activity (Menin (Homo sapiens) [2]) [%] | IC50 (MV4-11) [nM] | IC50 (Menin) [nM] | Activity (Menin (Homo sapiens) [3]) [%] | Activity (Menin (Homo sapiens) [4]) [%] | IC50 (MOLM-13) [nM] | concentration at 3 h [5] [ng/mL] | concentration at 6 h [6] [ng/mL] | concentration at 1 h [7] [ng/mL] |
| --- | --- | --- | --- | --- | --- | --- | --- | --- | --- | --- |
| C=CC(=O)N1CCC[C@@H](S(=O)(=O)c2ccc(N3CC(CN4CCC([C@@](CN5CCC5)(c5cccc(F)c5)[C@H]5CCC[C@@H]5NC(=O)OC)CC4)(OC)C3)cc2)C1 | 90 | 40.5 | 74 | 3.7 | 22.6 | 9.8 | 188 |  |  |  |
| C=CC(=O)N1CCC[C@H](S(=O)(=O)c2ccc(N3CC(CN4CCC([C@@](CN5CCC5)(c5cccc(F)c5)[C@H]5CCC[C@@H]5NC(=O)OC)CC4)(OC)C3)cc2)C1 | 93.1 | 37.4 | 77 | 3 | 27.9 | 8.8 | 196 |  |  |  |
| C=CC(=O)N1CCC(S(=O)(=O)c2ccc(N3CC(CN4CCC([C@@](CN5CCC5)(c5cccc(F)c5)[C@H]5CCC[C@@H]5NC(=O)OC)CC4)(OC)C3)cc2)CC1 | 27 | 0 | 156 | 3.8 | 0 | 0 | 594 |  |  |  |
| COC(=O)N[C@H]1CCC[C@@H]1[C@](CN1CCC1)(c1cccc(F)c1)C1CCN(CC2(OC)CN(c3ccc(S(=O)(=O)C4CC4)cc3)C2)CC1 |  |  |  |  |  |  |  | 5750 | 2200 | 8260 |
| C=CC(=O)N1CC(S(=O)(=O)c2ccc(N3CC(CN4CCC([C@@](CN5CCC5)(c5cccc(F)c5)[C@H]5CCC[C@@H]5NC(=O)OC)CC4)(OC)C3)cc2)C1 | 81.5 | 59.4 | 112 |  | 40.9 | 24.1 | 402 |  |  |  |
| COC(=O)N[C@H]1CCC[C@@H]1[C@](CN1CCC1)(c1cccc(F)c1)C1CCN(CC2(OC)CN(c3ccc(S(=O)(=O)C4CN(C(=O)/C=C/CN(C)C)C4)cc3)C2)CC1 | 90.9 | 85.4 | 2.3 | 2.7 | 83.4 | 36.9 | 49.7 |  |  |  |

Reference: ChEMBL document CHEMBL5038600, “Discovery of M-1121 as an Orally Active Covalent Inhibitor of Menin-MLL Interaction Capable of Achieving Complete and Long-Lasting Tumor Regression” (J Med Chem, 2021)
